# pIC50: −log10 of the molar value.
# Tests used:
# [1] = Parallel artificial membrane permeability assay; assay type: in vitro ADME; conditions: pH 7.4
# Method in brief: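 Stirred double-sink PAMPA with a lipid/dodecane membrane designed to model GI passive permeability. Donor and acceptor both at pH 7.4. Test compound from 10 mM DMSO stock, diluted to 0.05 mM in pH 7.4 buffer (0.5% DMSO final). Permeation ran 30 min at room temperature with donor stirring. Donor and acceptor concentrations read by UV plate reader.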
# recombinant human GALK1 [2] = biological target: T1, recombinant human GALK1 (Homo sapiens, UniProt P51570); assay: GALK1 biochemical assay; conditions: for fold improvement in potency compared to compound 2: ratio of GALK1 IC50 vs 2
# mouse recombinant GALK1 [3] = biological target: T2, mouse recombinant GALK1 (Mus musculus, UniProt Q9R0N0); assay: GALK1 biochemical assay, mouse enzyme
# other kinases = assay: KINOMEScan screen; assay type: binding; conditions: KINOMEScan at 10 μM
# recombinant human GALK1 [4] = biological target: T1, recombinant human GALK1; conditions: read-out: IC50 against human recombinant GALK1; previously reported lead; cited from earlier work
# mouse recombinant GALK1 [5] = biological target: T2, mouse recombinant GALK1; conditions: read-out: IC50 against mouse recombinant GALK1; previously reported lead; cited from earlier work
# GALK2 = conditions: cited from earlier work
# [6] = system: Fibroblasts derived from GALT-deficient patients; conditions: primary fibroblast cells from patients with classic galactosemia; cited from earlier work
# [7] = system: Fibroblasts derived from GALT-deficient patients; assay: Cellular Gal-1P accumulation assay after galactose challenge; assay type: cell-based, human; conditions: at 3 μM, patient fibroblasts
# Method in brief: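 GALT-deficient patient fibroblasts kept in galactose-free DMEM with 10% FBS. Inhibitor added at set concentrations for 2 to 4 h at 37 °C. Galactose then added to 0.05% for a 4 h challenge. Cells PBS-washed twice and lysed in ice-cold hypotonic buffer (25 mM Tris-HCl pH 7.4, 25 mM NaCl, 0.5 mM EDTA, protease inhibitors). Lysate needle-sheared, then spun 16,000g for 20 min at 4 °C. Gal-1P measured by alkaline phosphatase-coupled method and normalized to protein.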
# [8] = Human liver microsome stability; assay type: in vitro ADME; conditions: liver microsomes, pH 7.4
# [9] = Mouse pharmacokinetic studies; assay type: in vivo, CD1 mice
# Method in brief: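 Fed CD1 mice, 6–8 weeks old, ~25–30 g. Given single IP (50 mpk), PO (30 mpk) or IV doses as solutions in 5% NMP/25% PEG 300/70% of 15% w/w Kolliphor HS 15 in water (5, 3 and 0.6 mg/mL for IP, PO and IV). Heart-puncture blood taken into heparin-Na from 3 mice per time, 5 min–24 h. Plasma analysed by LC/MS/MS. Once-daily cageside observations.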
# [10] = male, CD1, mouse, plasma, iv, 3 mg/kg
# T2 sequence (Q9R0N0 whole entry): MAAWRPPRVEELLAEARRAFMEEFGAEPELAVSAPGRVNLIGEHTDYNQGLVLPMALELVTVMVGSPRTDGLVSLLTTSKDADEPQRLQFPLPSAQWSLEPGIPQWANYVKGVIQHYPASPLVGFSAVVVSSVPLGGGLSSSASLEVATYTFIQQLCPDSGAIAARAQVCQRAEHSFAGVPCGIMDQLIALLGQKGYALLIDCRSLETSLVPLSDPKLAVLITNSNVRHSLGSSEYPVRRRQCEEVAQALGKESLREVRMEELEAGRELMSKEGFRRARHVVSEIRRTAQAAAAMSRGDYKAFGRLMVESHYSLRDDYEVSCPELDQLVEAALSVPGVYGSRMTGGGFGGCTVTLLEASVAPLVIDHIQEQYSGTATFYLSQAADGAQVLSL
# T1 sequence (P51570 whole entry): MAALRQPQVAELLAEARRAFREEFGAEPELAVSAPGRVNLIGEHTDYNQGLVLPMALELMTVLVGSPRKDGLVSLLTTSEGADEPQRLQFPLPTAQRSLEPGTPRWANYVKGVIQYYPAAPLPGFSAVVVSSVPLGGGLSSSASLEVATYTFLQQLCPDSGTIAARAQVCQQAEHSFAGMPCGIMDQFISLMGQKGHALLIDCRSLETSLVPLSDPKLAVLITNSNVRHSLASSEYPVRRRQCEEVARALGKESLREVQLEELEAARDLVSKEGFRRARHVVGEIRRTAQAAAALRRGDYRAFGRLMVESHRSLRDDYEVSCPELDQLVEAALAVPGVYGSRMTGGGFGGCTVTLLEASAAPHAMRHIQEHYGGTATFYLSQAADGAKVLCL
structure (smiles),measurement,setting,value
"CC1=C(C(=O)NCc2cnn(C)c2)C(c2ccc(C)cc2Cl)N=C(Nc2nc3cccc(N)c3o2)N1 (centres unmarked) [Compound 67, 2-((7-aminobenzo[d]oxazol-2-yl)amino)-4-(2-chloro-4-methylphenyl)-6-methyl-N-((1-methyl-1H-pyrazol-4-yl)methyl)-1,4-dihydropyrimidine-5-carboxamide]","Papp at 30 min, 0.05 mM",[1]; PAMPA,315 ×10⁻⁶ cm/s
"CC1=C(C(=O)Nc2cc(C(=O)O)ccn2)C(c2ccccc2Cl)N=C(Nc2nc3ccc(F)cc3o2)N1 (centres unmarked) [Compound 38, 2-(4-(2-Chlorophenyl)-2-((6-fluorobenzo[d]oxazol-2-yl)amino)-6-methyl-1,4-dihydropyrimidine-5-carboxamido)isonicotinic Acid]",biochemical potency against GALK1,recombinant human GALK1 [2],submicromolar
"CC1=C(C(=O)NCc2cnn(C)c2)[C@H](c2ccc(C)cc2Cl)N=C(Nc2nc3cccc(N)c3o2)N1 [Compound (R)-67, (R)-2-((7-Aminobenzo[d]oxazol-2-yl)amino)-4-(2-chloro-4-methylphenyl)-6-methyl-N-((1-methyl-1H-pyrazol-4-yl)methyl)-1,4-dihydropyrimidine-5-carboxamide]",PAMPA,[1],661 10^−6 cm/s
"CCn1cc(CNC(=O)C2=C(C)NC(Nc3nc4ccc(F)c(N)c4o3)=N[C@H]2c2ccc(C)cc2Cl)cn1 [Compound (R)-70, (R)-2-((7-Amino-6-fluorobenzo[d]oxazol-2-yl)amino)-4-(2-chloro-4-methylphenyl)-N-((1-ethyl-1H-pyrazol-4-yl)methyl)-6-methyl-1,4-dihydropyrimidine-5-carboxamide]",fold more potent than the (S)-enantiomer,recombinant human GALK1 [2]; (R) vs (S) enantiomer at C4,18 fold
same,mouse GALK1 inhibition,mouse recombinant GALK1 [3],submicromolar
same,PAMPA,[1],773 10^−6 cm/s
O=C1CCCC2=C1C(c1[nH]ncc1Cl)N=C(Nc1nc3ccccc3o1)N2 (centres unmarked) [Compound 1],cross-reactivity against other kinases,other kinases,negligible cross-reactivity
same,pIC50,recombinant human GALK1 [4],5.11
same,pIC50,mouse recombinant GALK1 [5],4.86
same,activity against GALK2,GALK2,inactive
same,effect on gal-1P levels,[6],lowered gal-1P levels
"CCn1cc(CNC(=O)C2=C(C)NC(Nc3nc4ccc(F)c(N)c4o3)=N[C@@H]2c2ccc(C)cc2Cl)cn1 [Compound (S)-70, (S)-2-((7-Amino-6-fluorobenzo[d]oxazol-2-yl)amino)-4-(2-chloro-4-methylphenyl)-N-((1-ethyl-1H-pyrazol-4-yl)methyl)-6-methyl-1,4-dihydropyrimidine-5-carboxamide]",PAMPA,[1],407 10^−6 cm/s
"CC1=C(C(=O)NCc2ccc(C(=O)O)cc2)C(c2ccccc2Cl)N=C(Nc2nc3ccccc3o2)N1 (centres unmarked) [Compound 25, 4-((2-(Benzo[d]oxazol-2-ylamino)-4-(2-chlorophenyl)-6-methyl-1,4-dihydropyrimidine-5-carboxamido)methyl)benzoic Acid]",fold better than 24,recombinant human GALK1 [2]; GALK1 IC50 vs 24,2 fold
"CC1=C(C(=O)NCc2cnn(C)c2)C(c2ccccc2Cl)N=C(Nc2nc3ccccc3o2)N1 (centres unmarked) [Compound 33, 2-(Benzo[d]oxazol-2-ylamino)-4-(2-chlorophenyl)-6-methyl-N-((1-methyl-1H-pyrazol-4-yl)methyl)-1,4-dihydropyrimidine-5-carboxamide]",fold improvement in potency compared to compound 2,recombinant human GALK1 [2],7–9 fold
"CC1=C(C(=O)Nc2cc(C(=O)O)ccn2)C(c2ccccc2Cl)N=C(Nc2nc3cccc(N)c3o2)N1 (centres unmarked) [Compound 53, 2-(2-((7-Aminobenzo[d]oxazol-2-yl)amino)-4-(2-chlorophenyl)-6-methyl-1,4-dihydropyrimidine-5-carboxamido)isonicotinic Acid]",biochemical potency against GALK1,recombinant human GALK1 [2],submicromolar
same,fold potency improvement over 35,recombinant human GALK1 [2]; ratio of GALK1 IC50 vs 35,5 fold
"CC1=C(C(=O)Nc2cc(C(=O)O)ccn2)C(c2ccccc2Cl)N=C(Nc2nc3ccccc3o2)N1 (centres unmarked) [Compound 35, 2-(2-(Benzo[d]oxazol-2-ylamino)-4-(2-chlorophenyl)-6-methyl-1,4-dihydropyrimidine-5-carboxamido)isonicotinic Acid]",fold improvement in potency compared to compound 2,recombinant human GALK1 [2],10 fold
"CC1=C(C(=O)Nc2ccc(C(=O)O)cc2)C(c2ccccc2Cl)N=C(Nc2nc3ccccc3o2)N1 (centres unmarked) [Compound 16, 4-(2-(Benzo[d]oxazol-2-ylamino)-4-(2-chlorophenyl)-6-methyl-1,4-dihydropyrimidine-5-carboxamido)benzoic Acid]",fold improvement in potency compared to compound 2,recombinant human GALK1 [2],> 5 fold
"CC1=C(C(=O)NCc2cnn(C)c2)C(c2ccc(C)cc2Cl)N=C(Nc2nc3ccc(F)c(N)c3o2)N1 (centres unmarked) [Compound 68, 2-((7-Amino-6-fluorobenzo[d]oxazol-2-yl)amino)-4-(2-chloro-4-methylphenyl)-6-methyl-N-((1-methyl-1H-pyrazol-4-yl)methyl)-1,4-dihydropyrimidine-5-carboxamide]",mouse GALK1 inhibition,mouse recombinant GALK1 [3],submicromolar
same,gal-1P/protein levels,[7],~ 50 % of control
same,half-life at 1 μM,[8],47 min
same,PAMPA,[1],485 10^−6 cm/s
same,time up to which plasma concentrations stay above 1 μM,"[9]; IP, single 50 mg/kg dose",~ 7 h
same,time after which compound levels are below LLQ,"[9]; IV, 3 mpk, plasma",2 h
same,clearance at 24 h,[9]; [10],19.9 mL/min/kg
same,half-life,[9]; [10],~24 min
"CC1=C(C(=O)NCc2cn(C)cn2)C(c2ccccc2Cl)N=C(Nc2nc3ccccc3o2)N1 (centres unmarked) [Compound 32, 2-(Benzo[d]oxazol-2-ylamino)-4-(2-chlorophenyl)-6-methyl-N-((1-methyl-1H-imidazol-4-yl)methyl)-1,4-dihydropyrimidine-5-carboxamide]",fold improvement in potency compared to compound 2,recombinant human GALK1 [2],7–9 fold
"CCn1cc(CNC(=O)C2=C(C)NC(Nc3nc4cccc(N)c4o3)=NC2c2ccc(C)cc2Cl)cn1 (centres unmarked) [Compound 69, 2-((7-Aminobenzo[d]oxazol-2-yl)amino)-4-(2-chloro-4-methylphenyl)-6-methyl-N-((1-ethyl-1H-pyrazol-4-yl)methyl)-1,4-dihydropyrimidine-5-carboxamide]",PAMPA,[1],632 10^−6 cm/s
"CC1=C(C(=O)Nc2cccc(C(=O)O)c2)C(c2ccccc2Cl)N=C(Nc2nc3ccccc3o2)N1 (centres unmarked) [Compound 15, 3-(2-(Benzo[d]oxazol-2-ylamino)-4-(2-chlorophenyl)-6-methyl-1,4-dihydropyrimidine-5-carboxamido)benzoic Acid]",fold improvement in potency compared to compound 2,recombinant human GALK1 [2],> 5 fold
"CCn1cc(CNC(=O)C2=C(C)NC(Nc3nc4ccc(F)c(N)c4o3)=NC2c2ccc(C)cc2Cl)cn1 (centres unmarked) [Compound 70, 2-((7-Amino-6-fluorobenzo[d]oxazol-2-yl)amino)-4-(2-chloro-4-methylphenyl)-N-((1-ethyl-1H-pyrazol-4-yl)methyl)-6-methyl-1,4-dihydropyrimidine-5-carboxamide]",fold improvement in GALK1 inhibition over 69,recombinant human GALK1 [2]; 6′-F vs des-fluoro 69,4 fold
same,mouse GALK1 inhibition,mouse recombinant GALK1 [3],submicromolar
same,PAMPA,[1],410 10^−6 cm/s

# — PMC8884033 (Journal of medicinal chemistry, 2021)
